Columns and labels:
[1] = Conversion rate of the prodrug in human plasma; assay type: ADME, cell-free
Procedure, shortened: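 Disappearance of prodrug through ester hydrolysis was followed, and the rate was expressed as half-life (T1/2, min).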

Rattus norvegicus [2] = experiment: Effective dose required to inhibit the pulmonary […] infection was determined in rat by intravenous administration; assay type: functional
Procedure, shortened: (§1)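 Pulmonary A. fumigatus CF437 model in male Fisher rats immunosuppressed with cortisone acetate before infection. Dosed twice on the first day and once daily over the following 4 days, iv or po as the line states. ED50 determined on day 14.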

Rattus norvegicus [3] = experiment: Effective dose required to inhibit the systemic Candida albicans infection was determined in rat by intravenous administration; assay type: functional
Procedure, shortened: (§2)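 Male Fisher rats infected systemically with C. albicans ATCC48130. Dosing at 0, 4, 24 and 48 h post-infection, given iv or po as the line states. ED50 derived on day 14.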

[4] = Solubility of the prodrug in water was determined; assay type: physicochemical; details: buffer
Rattus norvegicus [5] = experiment: Effective dose required to inhibit the systemic […] infection was determined in rat by peroral administration; assay type: functional; details: po
Procedure, shortened: (§3)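 Systemic A. fumigatus CF437 infection in male Fisher rats. Treatment twice on day 1, then once daily for the next 4 days, iv or po as the line states. ED50 taken on day 14.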

Rattus norvegicus [6] = experiment: Effective dose required to inhibit the pulmonary […] infection was determined in rat by peroral administration; assay type: functional; details: po; procedure, shortened: as §1
Rattus norvegicus [7] = experiment: Effective dose required to inhibit the systemic […] infection was determined in rat by intravenous administration; assay type: functional; procedure, shortened: as §3
Rattus norvegicus [8] = experiment: Effective dose required to inhibit the systemic Candida albicans infection was determined in rat by peroral administration; assay type: functional; details: po; procedure, shortened: as §2

Row | Compound | T1/2 [1] [h] | ED50 (Rattus norvegicus [2]) [µmol/kg] | ED50 (Rattus norvegicus [3]) [µmol/kg] | Solubility [4] [µg/mL] | ED50 (Rattus norvegicus [5]) [µmol/kg] | ED50 (Rattus norvegicus [6]) [µmol/kg] | ED50 (Rattus norvegicus [7]) [µmol/kg] | ED50 (Rattus norvegicus [8]) [µmol/kg]
1 | Cc1cc(C[n+]2cnn(C[C@](O)(c3ccc(F)cc3F)[C@@H](C)c3nc(-c4ccc(C#N)cc4)cs3)c2)cc(C)c1OC(=O)[C@@H]1CCCN1.O=C(O)C(F)(F)F.[Br-] | 2.1 | 17 | 3.5 | > 5000 | > 55 | 18 | > 35 | < 2.1
2 | CNCC(=O)Oc1c(C)cc(C[n+]2cnn(C[C@](O)(c3ccc(F)cc3F)[C@@H](C)c3nc(-c4ccc(C#N)cc4)cs3)c2)cc1C.Cl.[Br-] | < 0.033 | 8 | 4.6 | 49000 | 19 | 17 | 17 | 4.7
3 | C[C@@H](c1nc(-c2ccc(C#N)cc2)cs1)[C@](O)(Cn1cncn1)c1ccc(F)cc1F [RAVUCONAZOLE] |  |  |  | < 1 | 11 | 19 |  | 1.6
